Activity calls are given as the source filed them. No cut-off for these calls is given here.
Experiments:
MCF7 = assay: Cytotoxicity against human MCF7 cells by MTT assay; assay type: functional, cell-based
Procedure, shortened: (§1)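 MTT assay on five human tumour lines: HT-29 colon carcinoma, HCT-8 ileocecal adenocarcinoma, Bel-7402 hepatoma, A549 non-small cell lung carcinoma and MCF-7 breast carcinoma.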

HCT-8 = assay: Cytotoxicity against human HCT8 cells by MTT assay; assay type: functional, cell-based; procedure, shortened: as §1
Bel-7402 = assay: Cytotoxicity against human Bel7402 cells by MTT assay; assay type: functional, cell-based; procedure, shortened: as §1
A549 = assay: Cytotoxicity against human A549 cells by MTT assay; assay type: functional, cell-based; procedure, shortened: as §1
HT-29 [1] = assay: Cytotoxicity against human HT-29 cells by MTT assay; assay type: functional, cell-based; procedure, shortened: as §1
HT-29 [2] = assay: Cell cycle arrest in human HT-29 cells assessed as accumulation of Sub-G1 phase at 20 uM after 24 hrs by flow cytometry relative to control; assay type: functional
Procedure, shortened: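 HT-29 cells were exposed for 24 h. Apoptosis was scored by flow cytometry as the percentage of cells in the Sub-G1 phase, compared against an untreated control group.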

HT-29 [3] = assay: Decrease in topoisomerase 1 expression in human HT-29 cells at 20 uM after 24 hrs relative to control; assay type: functional, cell-based
Procedure, shortened: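 TOPO I protein level in HT-29 cells was probed after 24 h incubation by the common protocols with a commercial TOPO I antibody. Levels were compared with a control group.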

[4] = biological target: T1, DNA topoisomerase 1 (Homo sapiens) (UniProt P11387); assay: Inhibition of topoisomerase 1 assessed as conversion of supercoiled DNA to open circular DNA at 100 uM
T1 sequence (whole entry): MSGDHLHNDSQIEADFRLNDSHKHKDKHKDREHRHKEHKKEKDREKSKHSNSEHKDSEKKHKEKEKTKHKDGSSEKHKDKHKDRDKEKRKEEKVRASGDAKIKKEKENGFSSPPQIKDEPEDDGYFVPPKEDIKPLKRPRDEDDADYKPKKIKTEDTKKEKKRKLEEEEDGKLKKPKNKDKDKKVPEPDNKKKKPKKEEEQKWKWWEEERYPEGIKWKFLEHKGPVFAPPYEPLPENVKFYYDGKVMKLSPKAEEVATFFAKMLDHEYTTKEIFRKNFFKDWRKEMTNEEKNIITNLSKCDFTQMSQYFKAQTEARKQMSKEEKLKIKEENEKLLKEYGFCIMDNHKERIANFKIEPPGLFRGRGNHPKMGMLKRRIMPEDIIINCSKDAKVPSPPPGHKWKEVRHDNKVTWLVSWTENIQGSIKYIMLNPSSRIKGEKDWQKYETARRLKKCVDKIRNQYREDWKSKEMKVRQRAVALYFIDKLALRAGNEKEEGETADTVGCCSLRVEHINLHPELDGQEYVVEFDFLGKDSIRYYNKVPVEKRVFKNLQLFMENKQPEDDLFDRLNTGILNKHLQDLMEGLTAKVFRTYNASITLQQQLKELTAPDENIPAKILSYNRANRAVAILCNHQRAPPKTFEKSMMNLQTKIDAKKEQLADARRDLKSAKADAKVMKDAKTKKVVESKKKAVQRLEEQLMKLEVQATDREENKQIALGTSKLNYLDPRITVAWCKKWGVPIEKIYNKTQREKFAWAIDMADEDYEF
Procedure, shortened: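 A commercial TOPO I drug screening kit was used with a supercoiled plasmid DNA substrate. Activity was read as conversion of supercoiled DNA (Form I) to open circular DNA, with camptothecin as reference inhibitor.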

Activity [4]	SMILES	IC50 (MCF7) [µM]	IC50 (HCT-8) [µM]	IC50 (Bel-7402) [µM]	IC50 (A549) [µM]	IC50 (HT-29 [1]) [µM]	Activity (HT-29 [2]) [%]	Activity (HT-29 [3])
	CN1C(=O)c2c(c3c4ccccc4n(CC(=O)NC(Cc4ccccc4)C(=O)O)c3c3[nH]c4ccccc4c23)C1=O (configuration not stated)	> 10	> 10	> 10	> 10	> 10		
	CC(C)CC(NC(=O)Cn1c2ccccc2c2c3c(c4c5ccccc5[nH]c4c21)C(=O)N(C)C3=O)C(=O)O (configuration not stated)	> 10	> 10	> 10	> 10	> 10		
	CC(NC(=O)Cn1c2ccccc2c2c3c(c4c5ccccc5[nH]c4c21)C(=O)N(C)C3=O)C(=O)O (configuration not stated)	> 10	> 10	> 10	> 10	> 10		
	COC(=O)C(CC(C)C)NC(=O)Cn1c2ccccc2c2c3c(c4c5ccccc5[nH]c4c21)C(=O)N(C)C3=O (configuration not stated)	> 10	> 10	> 10	> 10	> 10		
	CN1C(=O)c2c(c3c4ccccc4n([C@@H]4O[C@H](CO)[C@@H](O)[C@H](O)[C@H]4O)c3c3[nH]c4ccccc4c23)C1=O	> 10	> 10	6.68	> 10	7.44		
	CC(NC(=O)Cn1c2ccccc2c2c3c(c4c5ccccc5[nH]c4c21)C(=O)N(C)C3=O)C(=O)N1CCOCC1 (configuration not stated)	> 10	> 10	> 10	> 10	> 10		
	CC(C)C(NC(=O)Cn1c2ccccc2c2c3c(c4c5ccccc5[nH]c4c21)C(=O)N(C)C3=O)C(=O)O (configuration not stated)	> 10	> 10	> 10	> 10	> 10		
Active	CC(C)C(NC(=O)Cn1c2ccccc2c2c3c(c4c5ccccc5[nH]c4c21)C(=O)N(C)C3=O)C(=O)N1CCOCC1 (configuration not stated)	> 10	> 10	> 10	5.11	2.66	2.49	Active
	COC(=O)C(Cc1ccccc1)NC(=O)Cn1c2ccccc2c2c3c(c4c5ccccc5[nH]c4c21)C(=O)N(C)C3=O (configuration not stated)	> 10	> 10	> 10	> 10	> 10		
	CN1C(=O)c2c(c3c4ccccc4n(CC(=O)NCC(=O)O)c3c3[nH]c4ccccc4c23)C1=O	> 10	> 10	> 10	> 10	> 10		
Active	CCN1CCN(C(=O)C(Cc2ccccc2)NC(=O)Cn2c3ccccc3c3c4c(c5c6ccccc6[nH]c5c32)C(=O)N(C)C4=O)CC1 (configuration not stated)	1.91	1.09	1.91	1.86	2.88	10.3	Active
	COC(=O)C(NC(=O)Cn1c2ccccc2c2c3c(c4c5ccccc5[nH]c4c21)C(=O)N(C)C3=O)C(C)C (configuration not stated)	> 10	> 10	> 10	> 10	> 10		
	COC(=O)CNC(=O)Cn1c2ccccc2c2c3c(c4c5ccccc5[nH]c4c21)C(=O)N(C)C3=O	2.23	> 10	> 10	2.13	2.88		
	COC(=O)C(C)NC(=O)Cn1c2ccccc2c2c3c(c4c5ccccc5[nH]c4c21)C(=O)N(C)C3=O (configuration not stated)	> 10	> 10	> 10	> 10	> 10		
Active	CC(C)CC(NC(=O)Cn1c2ccccc2c2c3c(c4c5ccccc5[nH]c4c21)C(=O)N(C)C3=O)C(=O)N1CCN(C)CC1 (configuration not stated)	1.94	> 10	2.23	1.84	1.26	14.33	Active
Active	CCN1CCN(C(=O)C(CC(C)C)NC(=O)Cn2c3ccccc3c3c4c(c5c6ccccc6[nH]c5c32)C(=O)N(C)C4=O)CC1 (configuration not stated)	2.44	> 10	> 10	7.94	3.48	8.86	Active

— ChEMBL document CHEMBL1154523, “Design and synthesis of N-methylmaleimide indolocarbazole bearing modified 2-acetamino acid moieties as Topoisomerase I inhibitors” (Bioorg Med Chem Lett, 2009)
